# MEKK2 WT-MEK5 = raises or lowers MEK5 binding to wildtype human MEKK2 PB1 domain. Q9Y2U5. bead flow cytometry, Alexa488-MEK5 binding to MEKK2 WT; actives lie on both sides. binding response (% of control), % at 10 µM. actives 1.1% (n = 290,000). AID 1531; in the data active means binding response below about 67% or above about 130%; inconclusive means no clear call, values can overlap the other calls; inactive means in between
# MEKK2 mut-MEK5 = signal of MEK5 binding to mutant human MEKK2 PB1 domain | actives 0.35% (n = 290,000) | bead flow cytometry, Alexa488-MEK5 binding to MEKK2 mutant | AID 1530 | percent response, % at 10 µM; in the data active means percent response above about 24%, passing the limit was not always enough
# Pemphigus Ab inh = human desmoglein-3 autoantibody binding inhibition; actives 0.48% (n = 310,000); AID 588358; DSG3-coupled beads, scFv-anti-DSG3-GFP binding, flow cytometry; stronger effect = lower value; P32926; binding (percent of control), % at 10 µM;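 active means binding more than 3 SD below its plate's average and above zero; inconclusive means below that plate limit but binding exactly zero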;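 further: hits lower antibody fragment binding to DSG3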
# Apaf-1 inh = blocks human Apaf-1 apoptosome activity. O14727. reconstituted apoptosome caspase-3 activity, DEVD-Rh110 fluorescence. inhibition, % at 20 µM. actives 0.71% (n = 330,000); active means inhibition of at least 40% at 20 µM;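 further: plate controls were DMSO wells for no effect and DEVD-CHO caspase inhibitor wells for full effect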
#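 Assay system – apoptosome proteins · Medium – Hepes buffer, pH 7.5 · Also added – cytochrome c with DEVD-Rh110 · Timing – 30 min compound preincubation, 50 min activation, room temperature · Detection – Rh110 fluorescence, excitation 480 nm, emission 540 nm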
# MEKK3 PB1 HTS = raises or lowers MEK5 binding to the human MEKK3 PB1 domain | binding response (% of control), % at 10 µM | actives 1.4% (n = 290,000) | Q99759 | bead-based flow cytometry, Alexa488-MEK5 binding to MEKK3; actives lie on both sides; 0 = blocked by unlabeled MEK5, 100 = vehicle;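 active means binding response more than 3 SD above or below the average of its plate-row segment, actives on both sides; inconclusive means wells at one plate position flagged as instrument error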;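 further: Alexa488 bead fluorescence after subtracting the streptavidin-only scavenger bead signal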
# Target sequence (Q99759 whole entry, looked up, the tested form may be a part): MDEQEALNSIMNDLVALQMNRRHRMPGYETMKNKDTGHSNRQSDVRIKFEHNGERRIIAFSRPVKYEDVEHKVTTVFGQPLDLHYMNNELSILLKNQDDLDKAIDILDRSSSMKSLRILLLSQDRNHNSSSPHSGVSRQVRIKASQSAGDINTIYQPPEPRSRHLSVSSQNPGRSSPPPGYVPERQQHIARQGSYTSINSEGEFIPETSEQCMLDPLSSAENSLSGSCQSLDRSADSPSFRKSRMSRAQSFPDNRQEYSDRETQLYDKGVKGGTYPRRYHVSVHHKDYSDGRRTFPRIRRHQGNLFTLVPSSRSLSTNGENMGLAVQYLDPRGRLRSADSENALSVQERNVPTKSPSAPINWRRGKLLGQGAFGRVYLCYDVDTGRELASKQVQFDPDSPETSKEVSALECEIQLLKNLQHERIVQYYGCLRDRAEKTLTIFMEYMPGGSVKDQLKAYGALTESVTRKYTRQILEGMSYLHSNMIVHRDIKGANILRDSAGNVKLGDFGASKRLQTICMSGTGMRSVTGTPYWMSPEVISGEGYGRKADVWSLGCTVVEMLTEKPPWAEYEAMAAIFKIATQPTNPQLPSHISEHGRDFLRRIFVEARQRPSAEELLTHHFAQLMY
# UBC13 inh = inhibitors of human UBC13 polyubiquitin chain formation; P61088; TR-FRET; inhibition, % at 20 µM; actives 0.47% (n = 330,000); in the data active means inhibition above about 45%, passing the limit was not always enough; inconclusive means no clear call, values can overlap the other calls
# Casp3 UBC13 ctr = inhibits human caspase-3 in UBC13 counter-screen | actives 4% (n = 1,400) | Recombinant caspase-3, Caspase-Glo 3/7 luminescence, 60 min | shares compounds with UBC13 inh | inhibition, % at 20 µM;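 active means mean inhibition across replicates above about 26%, limit read from the data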;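 further: plate controls were DMSO with caspase-3 for no effect and DMSO wells lacking enzyme for full effect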
# UBC13 confirm = confirmation of human UBC13 polyubiquitin inhibitors; shares compounds with UBC13 inh; UBC13 polyubiquitination, TR-FRET, biochemical; inhibition, % at 10 µM; actives 68% (n = 1,400); AID 488859; in the data active means inhibition above about 45%; inconclusive means no clear call, values can overlap the other calls
# * hit, by the source's call; ? = inconclusive; . = not tested or not shown; [ ] = another dose, or the depositor's remark. Compounds with a hit are over-represented: about 3.2% of the library has one in this group of screens.
SMILES,MEKK2 WT-MEK5,MEKK2 mut-MEK5,Pemphigus Ab inh,Apaf-1 inh,MEKK3 PB1 HTS,UBC13 inh,Casp3 UBC13 ctr,UBC13 confirm
O=C(NNC(=O)c1nn(-c2ccc(F)cc2)ccc1=O)c1ccc(C(F)(F)F)cc1,99,-2,111,-10,97,70*,0,86*
COC(=O)c1[nH]c2cccc(OC)c2c1NC(=O)CCN1CCSCC1,102,4,112,-5,105,-1,.,.
CCn1c(=O)c(C(=O)NCCN2CCCCC2)c(O)c2ccccc21,114,1,.,0,95,48*,1,55*
C=CS(=O)(=O)c1c2cc(OC)ccc2nc2ccc(OC)cc12,.,.,67,.,.,.,.,.
COC(=O)c1sccc1NC(=O)c1cc2c(s1)CCCC2,.,.,100,3,.,46*,58*,20
NCCCC[C@@H]1NC(=O)c2cc([N+](=O)[O-])cc(I)c2SC[C@@H](C(N)=O)NC(=O)[C@H](Cc2ccc(O)cc2)NC1=O,116,10,102,6,99,59*,0,81*
COc1ccc(N(C(=O)c2snc(C(N)=O)c2N)C(C(=O)NC2CCCCC2)c2ccc(C)o2)cc1 (stereo unspecified),89,-2,92,18,100,60*,3,55*
CCN(c1ccccc1)c1nc(=O)c2cccnc2s1,83,-9,105,-5,98,8,.,.
CC(=O)n1cc([C@H]2C=C(C(=O)Nc3ccccc3)O[C@@H](OCCCCO)C2)c2ccccc21,84,3,103,13,89,69*,2,45
Clc1ccc2c(c1)CNc1c(ncnc1N1CCOCC1)O2,106,11,106,-9,102,50*,-2,41
Cc1ccc(C)c(N2CCN(C(=S)Nc3ccc4nc(N5CCN(C)CC5)cc(C)c4c3)CC2)c1,128,15,88,7,102,49*,0,73*
CCCn1c(SCC(=O)Nc2ccc(S(=O)(=O)N3CCOCC3)cc2)n[nH]c1=O,.,.,103,.,.,.,.,.
O=C1CN(S(=O)(=O)c2cc(C(F)(F)F)ccc2Cl)CCN1,.,.,105,4,.,0,.,.
Cc1cccc(C)c1OCc1nnc(SCC(=O)NCCc2ccccc2)o1,99,1,95,7,103,92*,-5,3
O=C(NC1CCCCC1)N1CCNCC1,102,1,100,-8,99,10,.,.
Cc1cc(C)nc(NC(=O)/C=C/c2ccccc2Cl)n1,98,2,105,6,101,0,.,.
O=C(CCC(=O)N1CCOc2ccc(Cl)cc21)NCCCN1CCN(c2ccccc2F)CC1,114,4,101,19,103,62*,2,43
CC(C)NC(=S)N=Nc1c(O)[nH]c2ccc(C(C)C)cc12,107,8,102,19,103,65*,0,74*
CC1C(=O)N(Cc2cn(Cc3ccco3)nn2)CCS(=O)(=O)N1Cc1ccc(-c2ccc(Cl)cc2)cc1 (stereo unspecified),.,.,100,.,.,.,.,.
COc1ccc(/C=C(\C#N)C(=O)OCC(=O)NCc2ccccc2)cc1,97,-2,95,-10,93,-4,.,.
CCN(CC)CCOc1ccc(/C(=C(\Cl)c2ccccc2)c2ccccc2)cc1,.,.,110,66*,.,74*,-2,81*
O=C(C[n+]1ccccc1)N/N=C/c1ccc(Br)cc1,.,.,.,0,.,-1,.,.
O=C(NN=Cc1ccc(Cl)cc1Cl)C1CC1,.,.,131,.,.,.,.,.
COc1cc(C(=O)NCC(=O)NC(C)c2ccc(-n3ccnc3)cc2)cc(OC)c1OC (stereo unspecified),.,.,96,-4,.,-1,.,.
O=C(NCCc1ccccc1)c1cccc(N2CCCC2=O)c1,99,0,103,-9,104,3,.,.
SMILES,MEKK2 WT-MEK5,MEKK2 mut-MEK5,Pemphigus Ab inh,Apaf-1 inh,MEKK3 PB1 HTS,UBC13 inh,Casp3 UBC13 ctr,UBC13 confirm
CCN(CC)C(=O)[C@H]1C[C@H](CC(=O)NC(C)(C)C)C(=O)N2CCc3c([nH]c4cc(CCC(=O)N(C)C)ccc34)[C@]12C,.,.,106,1,.,.,.,.
CCOC(=O)c1nn(-c2ccccc2)c(=O)cc1OCC(=O)Nc1cc(C)ccc1OC,.,.,112,-57,.,48*,-5,?
Cc1ccc2nc(Cl)c(C3CC(c4ccco4)=NN3C(=O)CCCC(=O)O)cc2c1 (stereo unspecified),93,-1,95,-1,99,3,.,.
COc1ccc(CCNc2ncnc3c2[nH]c2cc(OC)c(OC)cc23)cc1OC,120,12,98,6,104,12,.,.
COC(=O)C[C@@H]1C[C@@H]2c3cc(NC(=O)Cc4ccncc4)ccc3O[C@@H]2[C@@H](CO)O1,.,.,103,.,.,.,.,.
CCCOC(=O)c1cccc(Nc2nc(-c3cccnc3)nc3ccccc23)c1,126,7,95,1,104,49*,-4,66*
CCc1ccc(N(C(=O)c2snc(C(N)=O)c2N)C(C(=O)NC2CCCC2)c2ccco2)cc1 (stereo unspecified),95,-1,93,8,101,63*,0,67*
Cc1ccc(-c2nnc3c(C(F)(F)F)nc4ccccc4n23)cc1,103,-5,126,1,103,52*,-4,?
Cc1noc(C)c1C(=O)OCC(=O)NC(=O)NC12CC3CC(CC(C3)C1)C2,97,0,110,7,99,2,.,.
O=C(O)CCC(=O)NCCc1cccc(Cl)c1,109,0,99,-17,116,0,.,.
O=C1c2cccc3cccc(c23)C(=O)N1CCN1CCN(CC(O)COCc2ccc(Cl)cc2)CC1 (stereo unspecified),112,3,106,1,100,98*,-4,108*
Cc1cccc(Nc2cc(C)c3c(O)cccc3n2)c1C,98,-4,109,27,63,74*,0,58*
CCCCN(CC)CCNC(=O)c1cc2c(=O)n(CC)c3ccccc3c2s1,121,8,108,6,104,72*,-3,91*

# Screening data (PubChem BioAssay)
